Assay results published in ChEMBL document CHEMBL1135469, “Design, synthesis, and antiproliferative activity of some new pyrazole-fused amino derivatives of the pyranoxanthenone, pyranothioxanthenone, and pyranoacridone ring systems: a new class of cytotoxic agents” (J Med Chem, 2002).

Legend:
HRT-18 cell line [1] = test: In vitro inhibition of HRT-18 (human colon) cell proliferation.; assay type: functional, cell-based
How it was run: (§1)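 MTT assay on human cells grown in DMEM with 10% FBS and penicillin/streptomycin at 37 °C, 5% CO2. About 5000 cells/well; compounds diluted with DMSO are added after 24 h for 48 h. Then 1 mg/mL MTT (final) in serum-free, phenol-red-free RPMI for 4 h. Formazan dissolved in 2-propanol, OD 550 nm (ref 690 nm).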

MDA-MB-231 [2] = test: In vitro cytotoxic activity against human breast MDA-MB-231 cell line; assay type: functional, cell-based; how it was run: as §1
HCT-116 [3] = test: In vitro cytotoxic activity against human colon HCT116 cell line; assay type: functional, cell-based; how it was run: as §1
A549 [4] = test: In vitro cytotoxic activity against human lung A549 cell line; assay type: functional, cell-based; how it was run: as §1
L1210 = test: In vitro cytotoxic activity against murine leukemia cell line L1210; assay type: functional, cell-based; settings: Mus musculus
Calf thymus DNA = test: In vitro inhibition of calf thymus DNA/ethidium bromide complex formation.; assay type: nucleic-acid assay
How it was run: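 Ethidium displacement: compounds added to 5 mM Tris-HCl/0.5 mM EDTA buffer, pH 8, containing calf thymus DNA (1 µg/mL) and ethidium bromide (1 µg/mL). EC50 is the concentration halving DNA/ethidium complex fluorescence. Mean of two experiments.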

HT-29 [5] = test: In vitro cytotoxic activity against human colon HT-29 cell line; assay type: functional, cell-based; how it was run: as §1
HT-29 [6] = test: In vitro cytotoxic activity against human colon HT-29 cell line ( standard deviation in parenthesis); assay type: functional, cell-based; how it was run: as §1
HCT-116 [7] = test: In vitro cytotoxic activity against human colon HCT116 cell line ( standard deviation in parenthesis); assay type: functional, cell-based; how it was run: as §1
MDA-MB-231 [8] = test: In vitro cytotoxic activity against human breast MDA-MB-231 cell line ( standard deviation in parenthesis); assay type: functional, cell-based; how it was run: as §1
HRT-18 cell line [9] = test: In vitro cytotoxic activity against human colon […] cell line ( standard deviation in parenthesis); assay type: functional, cell-based; how it was run: as §1
HRT-18 cell line [10] = test: In vitro cytotoxic activity against human colon HRT-18 cell line; assay type: functional, cell-based
How it was run: (§2)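 MTT assay on human tumour cells grown in DMEM with 10% FBS, penicillin and streptomycin at 37 °C, 5% CO2. About 5000 cells/well were seeded, and compounds diluted with DMSO were added after 24 h. After 48 h exposure, 1 mg/mL MTT (final) was added for 4 h. Formazan was dissolved in 2-propanol and read at 550 nm (reference 690 nm).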

A549 [11] = test: In vitro cytotoxic activity against human lung A549 cell line); assay type: functional, cell-based; how it was run: as §2
A549 [12] = test: In vitro cytotoxic activity against human lung A549 cell line ( standard deviation in parenthesis); assay type: functional, cell-based; how it was run: as §2

EC50 (Calf thymus DNA) [µM]	Structure (SMILES)	IC50 (HRT-18 cell line [1]) [µM]	IC50 (MDA-MB-231 [2]) [µM]	IC50 (HCT-116 [3]) [µM]	IC50 (A549 [4]) [µM]	IC50 (L1210) [µM]	IC50 (HT-29 [5]) [µM]	IC50 (HT-29 [6]) [µM]	IC50 (HCT-116 [7]) [µM]	IC50 (MDA-MB-231 [8]) [µM]	IC50 (HRT-18 cell line [9]) [µM]	IC50 (HRT-18 cell line [10]) [µM]	IC50 (A549 [11]) [µM]	IC50 (A549 [12]) [µM]
274	COc1cccc2c1Oc1c3c(cc4c1c-2nn4CCO)OC(C)(C)C=C3	> 100	> 100	64	> 100	> 10	> 100							
	CN1c2ccccc2-c2nn(CCOS(C)(=O)=O)c3cc4c(c1c23)C=CC(C)(C)O4					2.5		20	49					
	CC1(C)C=Cc2c(cc3c4c(nn3CCOS(C)(=O)=O)-c3ccccc3Oc24)O1				> 100	31.9		24	33	53	22			
150	COc1cccc2c1Oc1c3c(cc4c1c-2nn4CCN(C)C)OC(C)(C)C=C3	17	48	51	50	14.6	9							
	CCN(CC)CCn1nc2c3c(c4c(cc31)OC(C)(C)C=C4)Oc1ccccc1-2	5	9	40	10	9.1	9							
	COc1cccc2c1Oc1c3c(cc4c1c-2nn4CCOS(C)(=O)=O)OC(C)(C)C=C3					26.7								
> 500	CC1(C)C=Cc2c(cc3c4c(nn3CCOS(C)(=O)=O)-c3ccccc3Sc24)O1					15		45	44	> 100	30			
	COc1ccc2c(c1)-c1nn(CCOS(C)(=O)=O)c3cc4c(c(c13)N2C)C=CC(C)(C)O4				> 100	0.4		18	12	12				
	CC1(C)C=Cc2c(cc3c4c(nn3CCN3CCCC3)-c3ccccc3Oc24)O1	30	12	42	27	8.3	9							
273	CCN(CC)CCn1nc2c3c(c4c(cc31)OC(C)(C)C=C4)Oc1c(OC)cccc1-2	30	11	41	33	9.9	9							
71.7	COc1cccc2c1Oc1c3c(cc4c1c-2nn4CCN1CCCC1)OC(C)(C)C=C3	60	11	43	33	10.6	8							
	CC1(C)C=Cc2c(cc3c4c(nn3CCO)-c3ccccc3Oc24)O1	4	100	28	> 100	> 10	12							
	CC1(C)C=Cc2c(cc3c4c(nn3CCN3CCCCC3)-c3ccccc3Oc24)O1	10	20	20	15	10.1	6.5							
431	CN(C)CCn1nc2c3c(c4c(cc31)OC(C)(C)C=C4)Oc1ccccc1-2	50	50	54	32	9.8	18							
290	COc1cccc2c1Oc1c3c(cc4c1c-2nn4CCN1CCCCC1)OC(C)(C)C=C3	12	37	54	31	16.5	6							

Structure (SMILES)	EC50 (Calf thymus DNA) [µM]	IC50 (HRT-18 cell line [1]) [µM]	IC50 (MDA-MB-231 [2]) [µM]	IC50 (HCT-116 [3]) [µM]	IC50 (A549 [4]) [µM]	IC50 (L1210) [µM]	IC50 (HT-29 [5]) [µM]	IC50 (HT-29 [6]) [µM]	IC50 (HCT-116 [7]) [µM]	IC50 (MDA-MB-231 [8]) [µM]	IC50 (HRT-18 cell line [9]) [µM]	IC50 (HRT-18 cell line [10]) [µM]	IC50 (A549 [11]) [µM]	IC50 (A549 [12]) [µM]
COc1cc2c(c3c1c(=O)c1ccccc1n3C)C=CC(C)(C)O2 [ACRONINE]	270			> 100			> 100					> 100	> 100	
Cc1c2ccncc2c(C)c2c1[nH]c1ccccc12 [ELLIPTECINE]	22.2							15		2.3				10
O=C1c2c(O)ccc(O)c2C(=O)c2c(NCCNCCO)ccc(NCCNCCO)c21 [MITOXANTRONE]	3.4									1				
